Series [1] is described as follows: Drug metabolism in human hepatocytes assessed as CYP-mediated methyl 4,6-diamino-2-(5-fluoro-1H-pyrazolo[3,4-b]pyridin-3-yl)pyrimidin-5-ylcarbamate metabolite formation. The class given is ADME, cell-based.
For series [2], the species on record is Homo sapiens. The experiment in a line: Stimulation of sGC (unknown origin) using alpha-[32P]-GTP as substrate assessed as increase in [32P]-cGMP formation at 100 uM in presence of sGC inhibitor ODQ. In short, it runs like this: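 Purified recombinant sGC (0.2 μg/mL) assayed by [32P]-cGMP formation from α-[32P]-GTP, with 200 μM GTP, 3 mM Mn2+/Mg2+ and 1 mM cGMP. Substrate turnover kept <10%. DMSO ≤1% (v/v). ODQ present. Activity expressed as x-fold over basal. Duplicates, repeated five times.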

Series [3] deals with Rattus norvegicus. Description: Antihypertensive activity in L-NAME-treated renin transgenic rat co-expressing RenTG(mRRen2)27 assessed as reduction in plasma ANP levels at 3 to 10 mg/kg administered qd via oral gavage up to 21 days. The class given is functional, organism-based. In short, it runs like this: (§1)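 Male RenTG(mRRen2)27 rats, 8 weeks old, given L-NAME in drinking water (50 mg/L) throughout. Randomised to placebo (2 mL/kg qd, n = 20) or 3 and 10 mg/kg/day po by gavage qd (n = 15 per group). Tail-cuff blood pressure on day 0, 7, 14 and 21. Plasma taken at day 22 end. Unpaired t test, mean ± SEM.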

Series [4] deals with Saphenous artery. Description: Vasorelaxant activity in normal Chinchilla rabbit saphenous artery ring administered at the beginning of the last resting period of 28 mins. It counts as functional. Conditions: Oryctolagus cuniculus.
Series [5] relates to Heart. The experiment in a line: Cardiotoxicity in Wistar rat assessed as effect on contractility administered for 20 mins. It counts as toxicity, tissue-based. The gist of the method: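 Male Wistar rats (200−250 g) anesthetized with Narcoren 100 mg/kg ip. Excised heart Langendorff-perfused at constant flow 10 mL/min with Krebs−Henseleit buffer gassed with 95% O2/5% CO2. Values expressed as relative change from baseline before compound application.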

Series [6] deals with T1, Cytochrome P450 2A6 (Homo sapiens, UniProt P11509).
T1 sequence (P11509 whole entry): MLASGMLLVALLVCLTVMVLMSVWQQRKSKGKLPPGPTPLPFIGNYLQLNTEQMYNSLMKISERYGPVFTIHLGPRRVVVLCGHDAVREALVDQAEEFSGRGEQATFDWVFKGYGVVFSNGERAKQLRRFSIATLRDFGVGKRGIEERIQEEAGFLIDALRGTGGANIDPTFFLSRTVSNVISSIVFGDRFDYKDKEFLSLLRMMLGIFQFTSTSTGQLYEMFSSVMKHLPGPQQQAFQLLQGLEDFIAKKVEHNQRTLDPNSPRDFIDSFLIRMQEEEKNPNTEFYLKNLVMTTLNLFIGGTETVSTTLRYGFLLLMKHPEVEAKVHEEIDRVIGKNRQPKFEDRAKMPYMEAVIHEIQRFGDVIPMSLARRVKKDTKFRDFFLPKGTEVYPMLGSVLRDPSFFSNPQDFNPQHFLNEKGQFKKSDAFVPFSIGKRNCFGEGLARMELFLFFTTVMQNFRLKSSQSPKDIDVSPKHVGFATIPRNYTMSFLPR
Description: Inhibition of human liver microsomes CYP2A6 using coumarin as substrate. The class given is ADME. In general terms: Liver microsomes are vesicles of endoplasmic reticulum, rich in cytochrome P450 enzymes.

Series [7] can be described thus: Stimulation of rat sGC expressed in CHO cells using GTP as substrate assessed as increase in cGMP formation treated for 6 mins by luminescence assay. The class given is cell-based. In short, it runs like this:
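CHO reporter cells overexpressing sGC, cultured 1 or 2 d, then loaded 3 h with coelenterazine in calcium-free Tyrode. Compound serial dilutions applied 6 min. Calcium added (final 3 mM) and luminescence read for 40 s by CCD camera. SNAP co-applied at 30 or 100 nM where stated. ODQ condition: 10 μM ODQ pretreatment for 3 h.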

Series [8] deals with T2, Cytochrome P450 1A2 (Homo sapiens, UniProt P05177).
T2 sequence (P05177 whole entry): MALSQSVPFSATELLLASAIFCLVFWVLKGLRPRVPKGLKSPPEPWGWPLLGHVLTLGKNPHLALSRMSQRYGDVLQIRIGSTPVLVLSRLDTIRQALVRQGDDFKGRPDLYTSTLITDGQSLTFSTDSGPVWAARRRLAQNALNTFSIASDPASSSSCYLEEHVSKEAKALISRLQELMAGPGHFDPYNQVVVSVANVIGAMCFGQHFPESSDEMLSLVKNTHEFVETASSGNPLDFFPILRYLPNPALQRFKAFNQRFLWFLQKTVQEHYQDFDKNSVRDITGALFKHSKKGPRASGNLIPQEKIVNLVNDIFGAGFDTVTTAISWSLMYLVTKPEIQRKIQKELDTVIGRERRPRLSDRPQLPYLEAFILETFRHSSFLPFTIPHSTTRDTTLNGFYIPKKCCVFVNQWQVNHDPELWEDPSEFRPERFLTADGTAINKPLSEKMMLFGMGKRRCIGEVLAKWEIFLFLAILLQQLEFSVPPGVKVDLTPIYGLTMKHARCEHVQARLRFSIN
The experiment in a line: Inhibition of human liver microsomes CYP1A2 using phenacetin as substrate. It counts as ADME.

Series [9] concerns the target Cytochrome P450 2D6 (Homo sapiens, UniProt P10635). Description: Inhibition of human liver microsomes CYP2D6 using dextromethorphan as substrate. The class given is ADME.
Series [10] addresses T3, Cytochrome P450 2B6 (Homo sapiens, UniProt P20813).
T3 sequence (P20813 whole entry): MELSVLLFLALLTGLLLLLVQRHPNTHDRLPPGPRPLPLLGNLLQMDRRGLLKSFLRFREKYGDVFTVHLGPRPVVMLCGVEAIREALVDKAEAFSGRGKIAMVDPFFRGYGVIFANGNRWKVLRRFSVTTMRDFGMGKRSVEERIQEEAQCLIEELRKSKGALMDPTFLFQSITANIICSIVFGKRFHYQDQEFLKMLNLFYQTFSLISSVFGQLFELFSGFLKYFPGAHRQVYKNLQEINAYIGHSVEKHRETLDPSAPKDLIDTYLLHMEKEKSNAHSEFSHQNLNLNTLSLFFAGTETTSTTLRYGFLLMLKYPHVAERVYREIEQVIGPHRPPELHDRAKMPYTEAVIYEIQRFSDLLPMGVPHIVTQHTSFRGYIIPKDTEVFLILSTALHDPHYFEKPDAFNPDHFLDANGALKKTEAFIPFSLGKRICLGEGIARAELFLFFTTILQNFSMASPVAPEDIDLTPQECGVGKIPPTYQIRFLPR
Description: Inhibition of human liver microsomes CYP2B6 using bupropion as substrate. The class given is ADME.

The target in series [11] is Cytochrome P450 2C9 (Homo sapiens, UniProt P11712). Description: Inhibition of human liver microsomes CYP2C9 using diclofenac as substrate. It counts as ADME.
In series [12] the test system is Rattus norvegicus. The experiment in a line: Antihypertensive activity in L-NAME-treated renin transgenic rat co-expressing RenTG(mRRen2)27 assessed as reduction in heart hypertrophy in left ventricle administered qd via oral gavage up to 21 days. The class given is functional. The gist of the method: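 Renin transgenic RenTG(mRRen2)27 male rats, 8 weeks old, on L-NAME drinking water (50 mg/L). Dosed by gavage qd with placebo (n = 20) or 3 or 10 mg/kg/day (n = 15 each). At day 22 animals were anesthetized and sacrificed, and left and right ventricles were dissected and weighed for hypertrophy. Unpaired t test versus placebo.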

For series [13], the system named is Rattus norvegicus. The experiment in a line: Antihypertensive activity in L-NAME-treated renin transgenic rat co-expressing RenTG(mRRen2)27 assessed as reduction in proteinuria administered qd via oral gavage up to 21 days. It counts as functional. In short, it runs like this:
as §1

Activity calls are given as the source filed them. No cut-off for these calls is given here.

Chain of Cytochrome P450 2C9 (P11712 whole entry): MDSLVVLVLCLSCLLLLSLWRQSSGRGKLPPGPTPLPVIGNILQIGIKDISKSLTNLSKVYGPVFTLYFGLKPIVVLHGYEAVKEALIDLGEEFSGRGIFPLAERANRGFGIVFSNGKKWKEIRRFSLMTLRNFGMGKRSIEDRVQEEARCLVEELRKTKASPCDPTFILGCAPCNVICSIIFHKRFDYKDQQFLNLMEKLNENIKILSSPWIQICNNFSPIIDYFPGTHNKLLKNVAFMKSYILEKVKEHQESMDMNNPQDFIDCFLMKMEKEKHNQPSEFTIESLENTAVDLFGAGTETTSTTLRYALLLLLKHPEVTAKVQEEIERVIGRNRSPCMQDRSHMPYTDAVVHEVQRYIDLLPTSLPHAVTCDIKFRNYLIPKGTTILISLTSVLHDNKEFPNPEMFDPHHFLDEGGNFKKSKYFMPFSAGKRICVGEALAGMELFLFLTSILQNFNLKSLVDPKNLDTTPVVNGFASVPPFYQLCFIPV
Chain of Cytochrome P450 2D6 (P10635 whole entry): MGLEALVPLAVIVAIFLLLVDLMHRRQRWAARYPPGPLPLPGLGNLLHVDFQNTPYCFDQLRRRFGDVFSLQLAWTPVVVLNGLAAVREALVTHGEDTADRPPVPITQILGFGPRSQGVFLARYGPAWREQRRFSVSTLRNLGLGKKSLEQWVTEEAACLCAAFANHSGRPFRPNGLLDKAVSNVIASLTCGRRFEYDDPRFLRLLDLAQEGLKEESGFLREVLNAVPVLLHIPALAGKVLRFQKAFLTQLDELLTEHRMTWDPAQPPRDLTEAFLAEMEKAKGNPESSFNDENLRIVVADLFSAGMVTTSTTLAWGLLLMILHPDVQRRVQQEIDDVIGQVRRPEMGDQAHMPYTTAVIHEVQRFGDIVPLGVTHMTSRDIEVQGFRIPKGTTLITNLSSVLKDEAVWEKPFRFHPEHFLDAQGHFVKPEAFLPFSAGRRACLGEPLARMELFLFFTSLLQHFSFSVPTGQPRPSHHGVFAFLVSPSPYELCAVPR

What is called IC50 is the concentration that gives 50% inhibition. The low end stands for greater potency in that assay, the high end for weaker potency in that assay. By EC50 is commonly meant the concentration needed to bring the measured effect to its halfway point. Take `COC(=O)Nc1c(N)nc(-c2nn(Cc3ccccc3F)c3ncc(F)cc23)nc1N` [VERICIGUAT]: the Drug metabolism result in series [1] is “Metabolite_Detected”. In addition, in series [2], the outcome was inactive. Also, the outcome in series [3] was Active. In addition, the IC50 was 0.0056 µM in [4]; greater than 50 µM in [6]; greater than 50 µM in series [8]; greater than 50 µM in series [9]; greater than 50 µM in series [10]; greater than 50 µM in series [11]. Besides, the Activity entry in [5] is “Non-Toxic”; in series [12], “Dose-dependent effect”; in series [13], “Dose-dependent effect”. Further, in series [7], the EC50 was determined as 1.01 µM.

Source of the values: ChEMBL document CHEMBL4014344, “Discovery of the Soluble Guanylate Cyclase Stimulator Vericiguat (BAY 1021189) for the Treatment of Chronic Heart Failure” (J Med Chem, 2017).
